Activity calls are given as the source filed them. No cut-off for these calls is given here. Square brackets hold non-standard residues; d marks the D form. Peptide text beside a SMILES is read from it. * marks the point of attachment. 5FAM = O=C1OC2(c3ccc(O)cc3Oc3cc(O)ccc32)c2ccc(C(=O)*)cc21; Orn = NCCC[C@H](N)C(=O)O; Dab = NCC[C@H](N)C(=O)O; Dap = NC[C@H](N)C(=O)O; Glyoxylyl = O=CC(=O)*
Key:
[1] = biological target: T1, Protein-glutamine gamma-glutamyltransferase (Homo sapiens) (UniProt P21980); assay: Inhibition of human recombinant TG2 at 750 uM
T1 sequence (whole entry): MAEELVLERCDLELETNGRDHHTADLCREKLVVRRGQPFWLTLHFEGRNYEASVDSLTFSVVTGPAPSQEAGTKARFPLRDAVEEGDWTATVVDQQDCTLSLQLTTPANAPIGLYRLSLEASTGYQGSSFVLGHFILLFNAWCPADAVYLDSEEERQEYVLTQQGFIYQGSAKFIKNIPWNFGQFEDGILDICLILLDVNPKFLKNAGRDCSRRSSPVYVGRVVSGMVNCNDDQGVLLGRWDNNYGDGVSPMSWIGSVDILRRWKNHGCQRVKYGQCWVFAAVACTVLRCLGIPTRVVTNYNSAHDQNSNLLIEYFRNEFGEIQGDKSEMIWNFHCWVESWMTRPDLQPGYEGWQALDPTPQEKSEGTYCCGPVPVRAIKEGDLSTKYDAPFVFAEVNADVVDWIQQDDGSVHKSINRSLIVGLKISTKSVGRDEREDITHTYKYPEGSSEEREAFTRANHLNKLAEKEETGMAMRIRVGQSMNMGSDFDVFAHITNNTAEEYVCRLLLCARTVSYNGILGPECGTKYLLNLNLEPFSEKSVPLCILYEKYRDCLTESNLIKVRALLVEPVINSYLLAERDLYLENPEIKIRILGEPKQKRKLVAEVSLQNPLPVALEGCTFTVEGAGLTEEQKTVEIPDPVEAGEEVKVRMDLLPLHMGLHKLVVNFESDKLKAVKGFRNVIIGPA

[2] = biological target: T2, Protein-glutamine gamma-glutamyltransferase (Homo sapiens, UniProt P21980); assay: Inhibition of human recombinant TG2
T2 sequence (P21980 whole entry): T1 sequence (whole entry)
In short: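 Continuous spectrophotometric coupled deamidation assay with recombinant human TG2: MOPS buffer pH 7.2 with CaCl2, EDTA, α-ketoglutarate, glutamate dehydrogenase and NADH; Z-Gln-Gly substrate (10–40 mM); reaction started by adding TG2. Velocities from linear regression; Ki by non-linear fitting of velocity vs ZQG to Michaelis-Menten with Vmax fixed at the uninhibited value.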

[3] = biological target: T1, Protein-glutamine gamma-glutamyltransferase (Homo sapiens); assay: Inhibition of human recombinant TG2 at 100 uM
[4] = Enhancement of antigen presentation in HLA-DQ2 homozygous B-lymphoblastoid VAVY cells; type: functional, cell-based, Homo sapiens
In short: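 VAVY cells γ-irradiated (12,000 rads), pulsed with peptides for 10 h, washed by centrifugation, then co-cultured 1:1 with DQ2-αI-responsive polyclonal T cells for 48 h. [³H]thymidine (1 μCi/well) added for 18–24 h; incorporated radioactivity counted as a measure of surface peptide-DQ2 complexes; EC50 derived from titration.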

[5] = biological target: T1, Protein-glutamine gamma-glutamyltransferase (Homo sapiens); assay: Inhibition of human recombinant TG2 at 500 uM
[6] = system: VAVY; assay: Induction of cell proliferation in HLA-DQ2 homozygous B-lymphoblastoid VAVY cells at 10 uM after overnight incubation; type: functional, cell-based; conditions: Homo sapiens
In short: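 γ-Irradiated (12,000 rads) VAVY cells at 2×10^6 cells/ml pulsed with 10 μM peptide for 2 h or overnight, then washed out by centrifugation (800g, 3 min, 4°C). Re-suspended APCs (1×10^6/ml) co-cultured 48 h with equal volume of P28 TCL1 T cells (1×10^6/ml); [³H]thymidine 1 μCi/well for 18–24 h; proliferation by scintillation counting.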

Row | Structure (SMILES) | Ki [2] [µM] | EC50 [4] [µM] | also measured
1 | CC(C)C[C@H](NC(=O)[C@H](NC(=O)C=O)NC(=O)[C@@H]1CCCN1C(=O)[C@H](CCC(N)=O)NC(=O)[C@@H]1CCCN1)C(=O)N1CCC[C@H]1C(=O)N[C@@H](Cc1ccccc1)C(=O)O |  |  | Activity [1]: inactive
2 | CC(C)C[C@H](NC(=O)[C@H](CCCNC(=O)C=O)NC(=O)[C@@H]1CCCN1C(=O)[C@H](CCC(N)=O)NC(=O)[C@@H]1CCCN1)C(=O)N1CCC[C@H]1C(=O)N[C@@H](Cc1ccccc1)C(=O)O (H-PQP[Orn](Glyoxylyl)LPF-OH) | 200 |  | 
3 | CC(C)C[C@H](NC(=O)[C@H](CNC(=O)C=O)NC(=O)[C@@H]1CCCN1C(=O)[C@H](CCC(N)=O)NC(=O)[C@@H]1CCCN1)C(=O)N1CCC[C@H]1C(=O)N[C@@H](Cc1ccccc1)C(=O)O (H-PQP[Dap](Glyoxylyl)LPF-OH) | 300 |  | 
4 | CC(=O)NCC[C@H](NC(=O)[C@@H]1CCCN1C(=O)[C@H](CCC(N)=O)NC(=O)[C@@H]1CCCN1C(=O)c1ccc2c(c1)C(=O)OC21c2ccc(O)cc2Oc2cc(O)ccc21)C(=O)N[C@@H](CC(C)C)C(=O)N1CCC[C@H]1C(=O)N[C@@H](Cc1ccccc1)C(=O)O (5FAM-PQP[Dab](Ac)LPF-OH) |  |  | Activity [3]: inactive
5 | CC(C)C[C@H](NC(=O)[C@H](CCNC(=O)C=O)NC(=O)[C@@H]1CCCN1C(=O)[C@H](CCC(N)=O)NC(=O)[C@@H]1CCCN1)C(=O)N1CCC[C@H]1C(=O)N[C@@H](Cc1ccccc1)C(=O)O (H-PQP[Dab](Glyoxylyl)LPF-OH) | 40 |  | 
6 | CC(C)C[C@H](NC(=O)[C@H](CCCCNC(=O)C=O)NC(=O)[C@@H]1CCCN1C(=O)[C@H](CCC(N)=O)NC(=O)[C@@H]1CCCN1)C(=O)N1CCC[C@H]1C(=O)N[C@@H](Cc1ccccc1)C(=O)O (H-PQPK(Glyoxylyl)LPF-OH) |  |  | Activity [5]: inactive
7 | CC(C)C[C@H](NC(=O)c1ccc2c(c1)C(=O)OC21c2ccc(O)cc2Oc2cc(O)ccc21)C(=O)N[C@@H](CCC(N)=O)C(=O)N1CCC[C@H]1C(=O)N[C@@H](Cc1ccccc1)C(=O)N1CCC[C@H]1C(=O)N[C@@H](CNC(=O)C=O)C(=O)N1CCC[C@H]1C(=O)N[C@@H](CCC(=O)O)C(=O)N[C@@H](CC(C)C)C(=O)N1CCC[C@H]1C(=O)N[C@@H](Cc1ccc(O)cc1)C(=O)O (5FAM-LQPFP[Dap](Glyoxylyl)PELPY-OH) |  | 1 | Activity [6]: Active

Now from value to compound, other results behind:

Row | Ki [2] [µM] | EC50 [4] [µM] | Structure (SMILES) | also measured
8 |  | 3.3 | CC(C)C[C@H](NC(=O)c1ccc2c(c1)C(=O)OC21c2ccc(O)cc2Oc2cc(O)ccc21)C(=O)N[C@@H](CCC(N)=O)C(=O)N1CCC[C@H]1C(=O)N[C@@H](Cc1ccccc1)C(=O)N1CCC[C@H]1C(=O)N[C@@H](CCC(N)=O)C(=O)N1CCC[C@H]1C(=O)N[C@@H](CCC(=O)O)C(=O)N[C@@H](CC(C)C)C(=O)N1CCC[C@H]1C(=O)N[C@@H](Cc1ccc(O)cc1)C(=O)O (5FAM-LQPFPQPELPY-OH) | 
9 |  | 0.016 | CC(C)C[C@H](NC(=O)c1ccc2c(c1)C(=O)OC21c2ccc(O)cc2Oc2cc(O)ccc21)C(=O)N[C@@H](CCC(N)=O)C(=O)N[C@@H](CC(C)C)C(=O)N[C@@H](CCC(N)=O)C(=O)N1CCC[C@H]1C(=O)N[C@@H](Cc1ccccc1)C(=O)N1CCC[C@H]1C(=O)N[C@@H](CCC(N)=O)C(=O)N1CCC[C@H]1C(=O)N[C@@H](CCC(=O)O)C(=O)N[C@@H](CC(C)C)C(=O)N1CCC[C@H]1C(=O)N[C@@H](Cc1ccc(O)cc1)C(=O)N1CCC[C@H]1C(=O)N[C@@H](CCC(N)=O)C(=O)N1CCC[C@H]1C(=O)N[C@@H](CCC(=O)O)C(=O)N[C@@H](CC(C)C)C(=O)N1CCC[C@H]1C(=O)N[C@@H](Cc1ccc(O)cc1)C(=O)O (5FAM-LQLQPFPQPELPYPQPELPY-OH) | 
10 |  | 0.039 | CC(C)C[C@H](NC(=O)c1ccc2c(c1)C(=O)OC21c2ccc(O)cc2Oc2cc(O)ccc21)C(=O)N[C@@H](CCC(N)=O)C(=O)N[C@@H](CC(C)C)C(=O)N[C@@H](CCC(N)=O)C(=O)N1CCC[C@H]1C(=O)N[C@@H](Cc1ccccc1)C(=O)N1CCC[C@H]1C(=O)N[C@@H](CNC(=O)C=O)C(=O)N1CCC[C@H]1C(=O)N[C@@H](CCC(=O)O)C(=O)N[C@@H](CC(C)C)C(=O)N1CCC[C@H]1C(=O)N[C@@H](Cc1ccc(O)cc1)C(=O)N1CCC[C@H]1C(=O)N[C@@H](CNC(=O)C=O)C(=O)N1CCC[C@H]1C(=O)N[C@@H](CCC(=O)O)C(=O)N[C@@H](CC(C)C)C(=O)N1CCC[C@H]1C(=O)N[C@@H](Cc1ccc(O)cc1)C(=O)O (5FAM-LQLQPFP[Dap](Glyoxylyl)PELPYP[Dap](Glyoxylyl)PELPY-OH) | 

Source: ChEMBL document CHEMBL1140681, “Structure-based design of alpha-amido aldehyde containing gluten peptide analogues as modulators of HLA-DQ2 and transglutaminase 2” (Bioorg Med Chem, 2007)
